Laboratory results published in paper PMC3972754 (European biophysics journal : EBJ, 2013).
Counter-ions that a name gives are not always drawn. Like-named read-outs stand apart in the source and are kept apart here.

How the values were obtained:
[1] = target: T1, cPAH (phenylalanine hydroxylase from Chromobacterium violaceum) (Chromobacterium violaceum, UniProt P30967); assay: ITC, one-site model; assay type: binding
T1 sequence (P30967 1-297): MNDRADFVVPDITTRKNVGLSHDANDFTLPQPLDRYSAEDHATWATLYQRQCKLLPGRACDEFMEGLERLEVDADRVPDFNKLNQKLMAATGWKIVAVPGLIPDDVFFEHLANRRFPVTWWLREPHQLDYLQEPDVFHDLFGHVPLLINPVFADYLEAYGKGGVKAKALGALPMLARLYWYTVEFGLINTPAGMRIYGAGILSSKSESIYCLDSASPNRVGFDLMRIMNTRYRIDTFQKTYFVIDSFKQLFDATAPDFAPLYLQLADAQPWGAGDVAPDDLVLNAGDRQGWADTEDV

[2] = target: T1, cPAH (phenylalanine hydroxylase from Chromobacterium violaceum); assay: tyrosine formation at […] nm, initial rates; assay type: biochemical; details: 20 °C, 0.1 M Na-HEPES pH 7.4, O2 saturated, FeSO4, 350 µM DMPH4
[3] = target: T2, cPAH (phenylalanine hydroxylase from Chromobacterium violaceum) (Chromobacterium violaceum, UniProt P30967, S203P); assay: biochemical
[4] = target: T3, cPAH (phenylalanine hydroxylase from Chromobacterium violaceum) (Chromobacterium violaceum, UniProt P30967, T254A); assay: biochemical
[5] = target: T4, cPAH (phenylalanine hydroxylase from Chromobacterium violaceum) (Chromobacterium violaceum, UniProt P30967, Y155A); assay: biochemical
[6] = target: T5, cPAH (phenylalanine hydroxylase from Chromobacterium violaceum) (Chromobacterium violaceum, UniProt P30967, F258A); assay: biochemical
[7] = target: T1, cPAH (phenylalanine hydroxylase from Chromobacterium violaceum); assay: ITC; assay type: binding
Summary of the method: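 Untagged or GST-cleaved C. violaceum cPAH (WT or point mutants), dialysed overnight against 50 mM HEPES pH 7.4. Amino-acid ligand (1–10 mM) titrated into 50–100 µM protein over 18 × 2 µL injections. Buffer-only reference subtracted; one-site fit; duplicates. Anaerobic variant (argon, 25 °C): apo enzyme reconstituted with 0.5–1.0 mol ferrous ammonium sulfate per mol PAH, plus 200 µM pterin cofactor, equilibrated 15 min.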

[8] = target: T4, cPAH (phenylalanine hydroxylase from Chromobacterium violaceum); assay: biochemical; remark: listed apart in the source
[9] = target: T5, cPAH (phenylalanine hydroxylase from Chromobacterium violaceum); assay: biochemical; remark: listed apart in the source
[10] = target: T3, cPAH (phenylalanine hydroxylase from Chromobacterium violaceum); assay: biochemical; remark: listed apart in the source
[11] = target: T2, cPAH (phenylalanine hydroxylase from Chromobacterium violaceum); assay: biochemical; remark: listed apart in the source

In the case of `N[C@@H](Cc1ccccc1)C(=O)O` [phenylalanine], the Kd [1] is reported as 24 ± 1.1 µM, the Km [2] is reported as 244 ± 40.8 µM and the Kd [3] is reported as 7 ± 0.3 µM. It also gave a Kd [4] of 376 ± 10 µM, a Kd [5] of 559 ± 30 µM and a Kd [6] of 775 ± 44 µM.
`C[C@H](O)[C@H](O)[C@H]1CNc2nc(N)[nH]c(=O)c2N1` [BH4, (6R)-5,6,7,8-tetrahydrobiopterin dihydrochloride] was tested, and the Kd [7] was 23.5 ± 1.6 µM, the Kd [8] was 16.2 ± 0.7 µM and the Kd [9] was 29.3 ± 1.6 µM. For the same compound, the Kd [10] was 43.6 ± 4.2 µM and the Kd [11] was 35.2 ± 3.3 µM.
